Screening data: PubChem, several laboratories
APOBEC3A inh: blocks human APOBEC3A ssDNA deamination; P31941; recombinant A3A, FAM/TAMRA ssDNA deamination fluorescence; inhibition, % at 20 µM; 330,000 compounds, 0.41% hits; AID 493011;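 active = at least 40% inhibition at 20 µM here, with at most 30% in a related deaminase screen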;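 note: plate controls were A3A with DMSO for no effect and wells lacking A3A enzyme for full effect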
FN deposition inh: fibronectin deposition inhibition; AH1F fibroblasts, Alexa488-fibronectin deposition fluorescence, overnight; inhibition, % at 12.6 µM; 350,000 compounds, 0.086% hits; AID 743247;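 active = mean inhibition across replicates of 30% or more, regardless of how many single replicates reach that level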;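 note: positive control wells lacked labelled fibronectin entirely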
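Material: AH1F fibroblast monolayer depositing Alexa488-labelled fibronectin into matrix / Amount: 10000 AH1F cells per well / Signal: fluorescence 485/525 nm / Medium: DMEM, 2% serum / Compound: single dose, pinned / Incubation: 1 h cell adhesion before compound, then overnight fibronectin incubation / Reagent: Alexa488-FN, 24 nM final / Read-out: inhibition of fibronectin deposition signal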
ABHD5 PLIN5 PPI: blocks binding of human ABHD5 to perilipin-5. Q00G26+Q8WTS1. Split G. princeps luciferase complementation, luminescence, 4 h. inhibition, % at 4 µM. 360,000 compounds, 0.78% hits. AID 602281;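 active = inhibition above the mean inhibition across every tested compound plus 3 SD, cut at about 22% in these data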;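 note: 0% = DMSO only wells and the 100% control is not disclosed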
A3G deaminase: inhibitors of human APOBEC3G DNA deaminase. Q9HC16. recombinant A3G, ssDNA deamination FAM/TAMRA fluorescence. inhibition, % at 20 µM. 330,000 compounds, 0.28% hits. AID 493012;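 active = inhibition of at least 40% at 20 µM, with no more than 30% in the related APOBEC3A deaminase screen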;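 note: plate controls were DMSO wells with A3G for no effect and wells lacking A3G enzyme for full effect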
APOBEC3A confirm: APOBEC3A (human) deaminase inhibition, confirmed; shares compounds with APOBEC3A inh; recombinant A3A, ssDNA deaminase UDG fluorescence assay; inhibition, % at 20 µM; 1,400 compounds, 63% hits;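 active = inhibition reaching a set limit, 80% of the first screen's cutoff, at 20 µM in any replicate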;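 note: plate controls were DMSO wells with A3A for no effect and wells lacking A3A enzyme for full effect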
UDG ctr A3A: counter-screen for APOBEC3A inhibitors: UDG. shares compounds with APOBEC3A inh. inhibition, % at 20 µM. 1,000 tested, under 10 active. UDG counterscreen, FAM/TAMRA uracil oligo fluorescence; call rule not given here
* = called active by the depositor; nt = not tested or not shown. Rows were chosen to be rich in hits. Some 1.2% of all compounds tested hit in one or more screens of this group.

SMILES	APOBEC3A inh	FN deposition inh	ABHD5 PLIN5 PPI	A3G deaminase	APOBEC3A confirm	others
Cc1ccc(C)c(SCC(=O)OCC(=O)c2ccco2)c1	53.9*	nt	-6.2	15.4	51.2*	UDG ctr A3A=-2.0
COc1cccc(NC(=O)C[C@H]2CC[C@H]3[C@@H](COc4ccc(NC(=O)C5CCOCC5)cc4C(=O)N3C)O2)c1	nt	-10.6	nt	nt	nt
CCCN1C(=O)/C(=C/c2ccc(C)o2)NC1=S	1.4	nt	nt	-5.4	nt
CO[C@H]1CN(C)C(=O)c2ccc(NC(=O)C3CC3)cc2OC[C@H](C)N(Cc2cncnc2)C[C@@H]1C	nt	-3.1	nt	nt	nt
c1ccc(Sc2cccc3ccccc23)c(CNC2=NCCN2)c1	58.4*	-2.8	21.2	18.2	75.4*	UDG ctr A3A=2.5
C#CCOCCOCCOCCNc1nc(N2CCN(C(=O)Cn3cc(CC(C)O)nn3)CC2)nc(N2CCN(C(=O)Cn3cc(CC(C)O)nn3)CC2)n1 (configuration not stated)	-1.7	8.1	9.0	-9.5	nt
CC1(C(=O)Nc2cccc(OC(F)(F)F)c2)Cc2c(-c3ccc4c(c3)OCO4)ccnc2O1 (configuration not stated)	nt	33.8*	-1.8	nt	nt
C[N+]1(CC(=O)OCCCc2ccccc2)CCOCC1	68.7*	nt	4.6	23.6	91.7*	UDG ctr A3A=5.4
Cc1n[nH]c(C)c1S(=O)(=O)N1CCC(C(=O)N2CCn3c2nc2ccccc23)CC1	98.4*	nt	5.7	-3.5	-5.8	UDG ctr A3A=-3.6
O=C(COC(=O)/C=C/c1ccco1)NCc1ccco1	48.8*	-12.8	3.1	25.6	36.3*	UDG ctr A3A=1.1
O=C(C[C@@H]1C[C@@H]2c3cc(NC(=O)Nc4ccccc4)ccc3O[C@@H]2[C@H](CO)O1)NC1CCCCC1	nt	-6.2	nt	nt	nt
Cc1n(C)c2cc(Cl)ccc2[n+]1Cc1ccccc1	78.3*	6.3	-4.0	25.5	65.0*	UDG ctr A3A=-1.9
Cc1cc(C)n2nc(SCC#N)nc2n1	97.1*	-20.0	-1.1	3.6	-1.2
O=C(c1cc2ccccc2o1)N(Cc1ccco1)Cc1cccs1	1.4	3.2	-1.0	-6.6	nt
Cc1nnc(NC(=O)C(C)Sc2nncn2C)s1 (configuration not stated)	68.8*	4.0	-4.4	-2.9	-7.8	UDG ctr A3A=-3.3
O=C(C[C@H]1CC[C@H]2[C@@H](COC[C@@H](O)CN2Cc2nccs2)O1)NCc1ccc(Cl)cc1	nt	0.1	nt	nt	nt
COc1ccc(N(CC(=O)NCCSc2ccc(C)cc2)S(=O)(=O)c2ccccc2)c(OC)c1	53.8*	5.4	1.7	12.3	40.5*	UDG ctr A3A=-1.5
CO[C@H]1CN(C)C(=O)c2ccc(NC(C)=O)cc2OC[C@H](C)N(C(=O)c2ccc(F)cc2)C[C@H]1C	nt	-6.1	nt	nt	nt
N=C1/C(=C/c2ccco2)C(=O)N=C2SC(CC(=O)N3CCCC3)=NN12	51.4*	1.0	6.5	27.3	42.3*	UDG ctr A3A=1.2
O=C(C=Cc1ccc(Cl)s1)c1ccc(Cl)s1	nt	6.8	21.1	nt	nt
CC(Nc1ccc(F)cc1)=[N+](C)CCNS(=O)(=O)c1ccc(Cl)cc1	54.6*	-6.5	-1.7	17.3	-7.7
Cc1cc(Br)ccc1SCC(=O)OCC(=O)NCc1ccco1	58.8*	1.7	9.7	21.7	42.6*
C[C@H](CO)N1C[C@H](C)[C@@H](CN(C)C(=O)Nc2cccc3ccccc23)Oc2ccc(NC(=O)C3CC3)cc2C1=O	nt	5.9	nt	nt	nt
C[N+]1(CC(O)c2ccccc2)CCCCCC1 (configuration not stated)	69.4*	-12.8	11.0	24.4	63.9*	UDG ctr A3A=3.0
CNC(=O)CN(C1CCCCC1)S(=O)(=O)c1ccc(OC)c(Cl)c1	44.1*	nt	0.8	17.3	14.9
SMILES	APOBEC3A inh	FN deposition inh	ABHD5 PLIN5 PPI	A3G deaminase	APOBEC3A confirm	others
O=C1C[C@H](c2ccccc2)C(=O)N[C@@H](c2ccccc2)C/C=C\C[C@@H](c2ccccc2)N1	nt	0.0	nt	nt	nt
COc1ccc(NS(=O)(=O)c2ccc(N3CCOCC3)c(NC(=O)C(C)C)c2)cc1	2.1	1.5	-3.0	-4.8	nt
CCNc1ccc(Br)cc(C(=O)/C=C/c2c(Cl)cccc2Cl)c1=O	23.9	nt	44.1*	15.8	nt
CC(C)c1ccc(N(CC(=O)NN=C2CCN(C)CC2)S(=O)(=O)c2ccccc2)cc1	64.6*	1.5	-1.6	-4.0	3.0	UDG ctr A3A=6.5
CN1CCN(c2ccc(Cl)cc2NC(=O)CC2OC(=O)c3ccccc32)CC1 (configuration not stated)	95.5*	3.3	-5.0	28.7	69.1*	UDG ctr A3A=-2.2
C=CCN(CC=C)Cc1cc(=O)oc2ccc3ccccc3c12	nt	16.0	-0.2	nt	nt
COCC#Cc1ccc2c(c1)O[C@H](CN(C)C)[C@@H](C)CN([C@@H](C)CO)S2(=O)=O	nt	-7.5	nt	nt	nt
Cc1nn(Cc2ccc(F)cc2)c(C)c1NC(=O)c1cc2ncc(Br)cn2n1	40.7*	-1.8	-1.3	4.3	26.4
